Results taken from ChEMBL document CHEMBL1914413, “Using the pER8:GUS reporter system to screen for phytoestrogens from Caesalpinia sappan” (J Nat Prod, 2011).
Calls of active or inactive are those of the source. No cut-off for these calls is given here.

Tests used:
Hep 3B2 = test: (§1) Cytotoxicity against human Hep3B cells after 3 days by MTT assay; type: functional, cell-based
Arabidopsis thaliana [1] = test: Estrogenic activity in transgenic Arabidopsis thaliana transfected with pER8:GUS plasmid assessed as beta-glucuronidase expression at 500 uM after 48 hrs using 4-methylumbelliferyl-beta-D-glucuronide by fluorometric assay; type: functional, organism-based
Method in brief: (§2)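 Transgenic Arabidopsis pER8:GUS plants are incubated with or without test compound. GUS expression is quantified by fluorometric assay. 17β-Estradiol is the positive control, run over 0.01–100 μM.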

MCF7 [2] = test: Cytotoxicity against human MCF7 cells after 3 days by MTT assay; type: functional, cell-based
MDA-MB-231 = test: Cytotoxicity against human MDA-MB-231 cells after 3 days by MTT assay; type: functional, cell-based
A549 = test: Cytotoxicity against human A549 cells after 3 days by MTT assay; type: functional, cell-based; details: for IC50: A549, 72 h
Ca9-22 = test: Cytotoxicity against human Ca9-22 cells after 3 days by MTT assay; type: functional, cell-based; details: for IC50: Ca9-22, 72 h
Arabidopsis thaliana [3] = test: Estrogenic activity in transgenic Arabidopsis thaliana transfected with pER8:GUS plasmid assessed as beta-glucuronidase expression at 150 to 280 uM after 48 hrs using 4-methylumbelliferyl-beta-D-glucuronide by fluorometric assay; type: functional, organism-based; method in brief: as §2
HepG2 = test: Cytotoxicity against human HepG2 cells after 3 days by MTT assay; type: functional, cell-based
[4] = as §1; type: functional, cell-based, Hep 3B2; details: 72 h
MCF7 [5] = test: Estrogenic activity in human ER-positive MCF7 cells assessed as secreted alkaline phosphatase activity at 20 uM after 48 hrs by phospha-light reporter chemiluminescence assay; type: functional, cell-based
MCF7 [6] = test: Antiestrogenic activity in human ER-positive MCF7 cells assessed as inhibition of 17beta estradiol-induced secreted alkaline phosphatase activity at 1 to 20 uM after 48 hrs by phospha-light reporter chemiluminescence assay; type: functional, cell-based
MCF7 [7] = test: Antiestrogenic activity in human ER-positive MCF7 cells assessed as inhibition of 17beta estradiol-induced cell proliferation at 1 to 20 uM after 48 hrs by MTT assay; type: functional, cell-based
MCF7 [8] = test: Estrogenic activity in human ER-positive MCF7 cells assessed as secreted alkaline phosphatase activity after 48 hrs by phospha-light reporter chemiluminescence assay; type: functional, cell-based
Arabidopsis thaliana [9] = test: Estrogenic activity in transgenic Arabidopsis thaliana transfected with pER8:GUS plasmid assessed as beta-glucuronidase expression after 48 hrs using 4-methylumbelliferyl-beta-D-glucuronide by fluorometric assay; type: functional; method in brief: as §2
MCF7 [10] = test: Antiestrogenic activity in human ER-positive MCF7 cells assessed as inhibition of 17beta estradiol-induced secreted alkaline phosphatase activity at 2 nM after 48 hrs by phospha-light reporter chemiluminescence assay; type: functional, cell-based
MCF7 [11] = test: Estrogenic activity in human ER-positive MCF7 cells assessed as secreted alkaline phosphatase activity at 0.01 nM after 48 hrs by phospha-light reporter chemiluminescence assay; type: functional, cell-based
MCF7 [12] = test: Antiestrogenic activity in human ER-positive MCF7 cells assessed as inhibition of 17beta estradiol-induced secreted alkaline phosphatase activity at 20 nM after 48 hrs by phospha-light reporter chemiluminescence assay; type: functional, cell-based

Activity (Arabidopsis thaliana [1])	Activity (Arabidopsis thaliana [3])	SMILES	Activity (Hep 3B2)	Activity (MCF7 [2])	Activity (MDA-MB-231)	Activity (A549)	Activity (Ca9-22)	Activity (HepG2)	IC50 [4]	Activity (MCF7 [5])	other results
Active	inactive	Oc1ccc(C[C@@]2(O)COc3cc(O)ccc3[C@H]2O)cc1	inactive	inactive	inactive	inactive	inactive	inactive	–	–	–
Active	inactive	Oc1ccc2c(c1)OC[C@]1(O)Cc3cc(O)c(O)cc3[C@H]21 [BRAZILIN]	–	–	–	–	–	–	15.9 µM	inactive	inhibition (MCF7 [6]): Active; inhibition (MCF7 [7]): Active
–	–	O=c1c(-c2ccc(O)cc2)coc2cc(O)cc(O)c12	–	–	–	–	–	–	–	–	inhibition (MCF7 [6]): Active; Activity (MCF7 [8]): Dose-dependent effect
Active	inactive	O=C1C=C2CC3(O)COc4cc(O)ccc4C3=C2C=C1O (configuration not stated) [BRAZILEIN]	–	–	–	–	–	–	12 µM	inactive	inhibition (MCF7 [6]): Active; inhibition (MCF7 [7]): Active
–	–	O=C1c2ccc(O)cc2OC[C@]1(O)Cc1ccc(O)cc1	inactive	inactive	inactive	inactive	inactive	inactive	–	Active	MAC (Arabidopsis thaliana [9]): 10.9 µM; Activity (MCF7 [8]): Dose-dependent effect
–	–	O=C(c1ccc(OCCN2CCCCC2)cc1)c1c(-c2ccc(O)cc2)sc2cc(O)ccc12	–	–	–	–	–	–	–	–	inhibition (MCF7 [10]): Active
–	–	COc1cccc2c1C(=O)c1c(O)c3c(c(O)c1C2=O)C[C@@](O)(C(=O)CO)C[C@@H]3O[C@H]1C[C@H](N)[C@H](O)[C@H](C)O1 [DOXORUBICIN]	–	–	–	–	–	–	1.03 µM	–	–
Active	inactive	Oc1ccc(C[C@@]2(O)COc3cc(O)ccc3[C@@H]2O)cc1	inactive	inactive	inactive	inactive	inactive	inactive	–	–	–
–	–	C[C@]12CC[C@@H]3c4ccc(O)cc4CC[C@H]3[C@@H]1CC[C@@H]2O	–	–	–	–	–	–	–	–	Activity (Arabidopsis thaliana [9]): Dose-dependent effect; Activity (MCF7 [11]): Active
Active	inactive	O=C1c2ccc(O)cc2OC[C@@H]1O	–	inactive	inactive	–	–	inactive	47.2 µM	inactive	IC50 (A549): 80.7 µM; IC50 (Ca9-22): 62.2 µM
–	–	O=c1c(O)coc2cc(O)ccc12	inactive	inactive	inactive	inactive	inactive	inactive	–	Active	MAC (Arabidopsis thaliana [9]): 8.8 µM
Active	inactive	CC1(C)O[C@H]2c3ccc(O)cc3OC[C@@]2(Cc2ccc(O)c(O)c2)O1	inactive	inactive	inactive	inactive	inactive	inactive	–	Active	–
–	–	O=C1c2ccc(O)cc2OC[C@@H]1Cc1ccc(O)c(O)c1	inactive	inactive	inactive	inactive	inactive	inactive	–	Active	MAC (Arabidopsis thaliana [9]): 2.7 µM; Activity (MCF7 [8]): Dose-dependent effect
–	–	COc1cc(O)ccc1C(=O)/C=C/c1ccc(O)cc1	–	–	–	–	–	–	17.9 µM	Active	IC50 (MCF7 [2]; MCF7, 72 h): 51.4 µM; IC50 (MDA-MB-231; MDA-MB-231, 72 h): 44.4 µM; IC50 (A549): 32.6 µM; MAC (Arabidopsis thaliana [9]): 2.8 µM; IC50 (Ca9-22): 57.6 µM; IC50 (HepG2; HepG2, 72 h): 7.37 µM
–	–	CC/C(=C(\c1ccccc1)c1ccc(OCCN(C)C)cc1)c1ccccc1	–	–	–	–	–	–	–	–	inhibition (MCF7 [12]): Active
